From ChEMBL document CHEMBL4819088, “Synthesis and in vivo screening of isosteviol derivatives as new cardioprotective agents” (2021)
Calls of active or inactive are those of the source. The calls are words filed in the database; no cut-off is given here.

Key:
Danio rerio [1] = species on record: Danio rerio; test: Prevention of doxorubicin-induced Zebrafish mortality assessed as survival rate at 40 uM incubated for 48 hrs by inverted fluorescence microscopy (reference value: 52%); assay type: functional
Danio rerio [2] = species on record: Danio rerio; test: Prevention of doxorubicin-induced Zebrafish mortality assessed as survival rate at 5 uM incubated for 48 hrs by inverted fluorescence microscopy (reference value: 52%); assay type: functional
Danio rerio [3] = species on record: Danio rerio; test: Prevention of doxorubicin-induced Zebrafish mortality assessed as survival rate at 15 uM incubated for 48 hrs by inverted fluorescence microscopy (reference value: 52%); assay type: functional
Danio rerio [4] = species on record: Danio rerio; test: Prevention of doxorubicin-induced Zebrafish mortality assessed as increase in survival rate incubated for 48 hrs by inverted fluorescence microscopy; assay type: functional, organism-based; settings: dose 5-40 µM
In short: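 Wild-type embryos, 24 hpf, 20 per well in 1 mL egg water, exposed to DOX (100 μM) with or without test compound (5, 15, 40 μM) for 48 h. Survival scored at 96 hpf by inverted fluorescence microscopy; no motion on touch, or loss of atrial and ventricular contractility, counted as dead. Mean ± S.D., n = 4.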

Danio rerio [5] = test: Cardioprotective activity in (cmlc2:GFP) transgenic Zebrafish assessed as reduction in doxorubicin-induced cardiac edema measured after 48 hrs; assay type: functional, organism-based
Danio rerio [6] = species on record: Danio rerio; test: Cardioprotective activity in (cmlc2:GFP) transgenic Zebrafish assessed as prevention of doxorubicin-induced heart shape change measured after 48 hrs; assay type: functional, organism-based
Danio rerio [7] = species on record: Danio rerio; test: Cardioprotective activity in (cmlc2:GFP) transgenic Zebrafish assessed as reduction in doxorubicin-induced cardiac impairment measured after 48 hrs; assay type: functional, organism-based
In short: (§1)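 Tg(cmlc2:GFP) embryos, 24 hpf, 20 per well, exposed to DOX (80 μM) with or without test compound at its optimum concentration for 48 h. At 72 hpf, heart rate, fractional shortening, stroke volume and cardiac output were derived from fluorescence imaging of atrium and ventricle. Mean ± S.D., n = 4.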

Danio rerio [8] = species on record: Danio rerio; test: Cardioprotective activity against doxorubicin-induced (cmlc2:GFP) transgenic Zebrafish assessed as protection of heart measured after 48 hrs; assay type: functional, organism-based; settings: dose 20-60 µM; in short: as §1
Danio rerio [9] = species on record: Danio rerio; test: Cardioprotective activity against doxorubicin-induced (cmlc2:GFP) transgenic Zebrafish assessed as protection of heart function loss measured after 48 hrs; assay type: functional, organism-based; settings: dose 20-60 µM; in short: as §1
Danio rerio [10] = species on record: Danio rerio; test: Cardioprotective activity against Zebrafish assessed as reduction in doxorubicin-induced increase in Cardiac troponin T mRNA level by qRT-PCR analysis; assay type: functional, organism-based; settings: dose 20-40 µM
In short: (§2)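 Zebrafish embryos, either controls or exposed to doxorubicin with or without test compound. ANP and cTnT mRNA levels measured relative to control. Mean ± S.D., n = 4.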

Danio rerio [11] = species on record: Danio rerio; test: Cardioprotective activity against Zebrafish assessed as reduction in doxorubicin-induced increase in natriuretic peptide mRNA level by qRT-PCR analysis; assay type: functional, organism-based; settings: dose 20-40 µM; in short: as §2
H9c2 [12] = test: Cardioprotective activity against doxorubicin-induced rat H9c2 cells assessed as protection of cell damage measured after 48 hrs by CCK8 assay; assay type: functional, cell-based; settings: dose 0.5-12.5 µM
In short: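 H9c2 cells grown in DMEM with 10% FBS and penicillin/streptomycin at 37 °C, 5% CO2, used at 70% confluence. Exposed to DOX (10 μM) with or without test compound (0.5–12.5 μM) for 48 h. CCK-8 (0.5 mg/mL) then added for 4 h to read viability.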

H9c2 [13] = test: Cardioprotective activity against rat H9c2 cells assessed as inhibition of doxorubicin-induced ROS production preincubated for 48 hrs followed by loading with DCFDA dye for 40 mins by DCF-DA probe based fluorescence assay; assay type: functional, cell-based; settings: dose 1-10 µM
In short: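 H9c2 cells exposed for 48 h with or without test compound, then loaded with DCFH-DA (5 μM final, in DMEM) for 40 min at 37 °C. Cells washed three times with PBS; DCF fluorescence read by confocal microscopy as the ROS level. Mean ± S.D., n = 3.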

H9c2 [14] = test: Cardioprotective activity against rat H9c2 cells assessed as inhibition of doxorubicin-induced mitochondrial membrane potential loss incubated for 48 hrs by JC1 staining based confocal microscopy; settings: dose 1-10 µM

Row | Compound | Activity (Danio rerio [1]) | Activity (Danio rerio [2]) [%] | Activity (Danio rerio [3]) | other results
1 | COc1ccc(C(=O)OC[C@@H]2[C@@H](O)[C@@]3(C)CC[C@H]4[C@]5(C)CCC[C@@](C)(C(=O)O)[C@H]5CC[C@@]24C3)cc1 | >70% | – | – | –
2 | CC(=O)OC[C@@H]1C(=O)[C@@]2(C)CC[C@H]3[C@]4(C)CCC[C@@](C)(C(=O)O)[C@H]4CC[C@@]13C2 | inactive | – | – | –
3 | COc1cc(C(=O)OC[C@@H]2C(=O)[C@@]3(C)CC[C@H]4[C@]5(C)CCC[C@@](C)(C(=O)O)[C@H]5CC[C@@]24C3)cc(OC)c1OC | 68% | 68 | 68% | Activity (Danio rerio [4]): Dose-Dependent Effect; Activity (Danio rerio [5]): Dose-Dependent Effect; Activity (Danio rerio [6]): Dose-Dependent Effect; Activity (Danio rerio [7]): Dose-Dependent Effect; Activity (Danio rerio [8]): Dose-Dependent Effect; Activity (Danio rerio [9]): Dose-Dependent Effect
4 | COc1ccc(COC(=O)[C@]2(C)CCC[C@@]3(C)[C@@H]4CC[C@@]5(C)C[C@]4(CC[C@@H]32)CC5=O)cc1 | – | – | 60% | –
5 | C[C@]12CC[C@H]3[C@]4(C)CCC[C@@](C)(N)[C@H]4CC[C@@]3(C1)[C@H](CO)[C@H]2O | inactive | – | – | –
6 | C[C@]12CC[C@H]3[C@]4(C)CCC[C@@](C)(C(=O)O)[C@H]4CC[C@@]3(C1)[C@H](COC(=O)C1CCCCC1)C2=O | inactive | – | – | –
7 | C[C@@]12CC[C@@H]3[C@@](CC[C@H]4[C@@]3(C)CCC[C@@]4(C)C(=O)OCc3ccccc3)(CC1=O)C2 | – | 60 | – | –
8 | COc1cc(C(=O)OC[C@@H]2C(=O)[C@@]3(C)CC[C@H]4[C@]5(C)CCC[C@@](C)(N)[C@H]5CC[C@@]24C3)cc(OC)c1OC | 87% | – | – | Activity (Danio rerio [4]): Dose-Dependent Effect; Activity (Danio rerio [5]): Dose-Dependent Effect; Activity (Danio rerio [6]): Dose-Dependent Effect; Activity (Danio rerio [7]): Dose-Dependent Effect; Activity (Danio rerio [8]): Dose-Dependent Effect; Activity (Danio rerio [9]): Dose-Dependent Effect
9 | C[C@@H]1CC(=O)NN=C1c1ccc(NN=C(C#N)C#N)cc1 [LEVOSIMENDAN] | 74% | 58 | 69% | Activity (Danio rerio [4]): Dose-Dependent Effect
10 | C=C1C(=O)[C@@]2(C)CC[C@@H]3[C@]1(CC[C@H]1[C@@]3(C)CCC[C@@]1(C)C(=O)O)C2 | 26% | 50 | 38% | –
11 | C[C@@]12CC[C@@H]3[C@@](CC[C@H]4[C@@]3(C)CCC[C@@]4(C)C(=O)O)(CC1=O)C2 [ISOSTEVIOL] | inactive | 57 | inactive | Activity (Danio rerio [5]): Dose-Dependent Effect; Activity (Danio rerio [6]): Dose-Dependent Effect; Activity (Danio rerio [7]): Dose-Dependent Effect; Activity (Danio rerio [8]): Dose-Dependent Effect; Activity (Danio rerio [9]): Dose-Dependent Effect
12 | COc1ccc(C(=O)OC[C@@H]2[C@@H](O)[C@@]3(C)CC[C@H]4[C@]5(C)CCC[C@@](C)(C(=O)O)[C@H]5CC[C@@]24C3)cc1OC | >70% | – | – | –
13 | COc1cccc(C(=O)OC[C@@H]2[C@@H](O)[C@@]3(C)CC[C@H]4[C@]5(C)CCC[C@@](C)(N)[C@H]5CC[C@@]24C3)c1OC | Active | – | – | –
14 | COc1ccc(C(=O)OC[C@@H]2C(=O)[C@@]3(C)CC[C@H]4[C@]5(C)CCC[C@@](C)(C(=O)O)[C@H]5CC[C@@]24C3)cc1OC | Active | – | – | Activity (Danio rerio [1]; record 2): >70%
15 | COc1ccc(CC(=O)OC[C@@H]2[C@@H](O)[C@@]3(C)CC[C@H]4[C@]5(C)CCC[C@@](C)(C(=O)O)[C@H]5CC[C@@]24C3)cc1 | >70% | – | – | –
16 | COc1ccc(C(=O)OC[C@@H]2[C@@H](O)[C@@]3(C)CC[C@H]4[C@]5(C)CCC[C@@](C)(N)[C@H]5CC[C@@]24C3)cc1 | Active | – | – | –
17 | Cc1ccc(S(=O)(=O)OC[C@@H]2[C@@H](O)[C@@]3(C)CC[C@H]4[C@]5(C)CCC[C@@](C)(C(=O)O)[C@H]5CC[C@@]24C3)cc1 | 60% | 60 | 60% | –
18 | Cc1ccc(S(=O)(=O)OC[C@@H]2C(=O)[C@@]3(C)CC[C@H]4[C@]5(C)CCC[C@@](C)(C(=O)O)[C@H]5CC[C@@]24C3)cc1 | 60% | 60 | 60% | –
19 | COc1cc(C(=O)OC[C@@H]2[C@@H](O)[C@@]3(C)CC[C@H]4[C@]5(C)CCC[C@@](C)(N)[C@H]5CC[C@@]24C3)cc(OC)c1OC | Active | – | – | –
20 | C[C@@]12CC[C@@H]3[C@@](CC[C@H]4[C@@]3(C)CCC[C@@]4(C)N)(CC1=O)C2 | – | 85 | – | Activity (Danio rerio [4]): Dose-Dependent Effect; Activity (Danio rerio [5]): Dose-Dependent Effect; Activity (Danio rerio [6]): Dose-Dependent Effect; Activity (Danio rerio [7]): Dose-Dependent Effect; Activity (Danio rerio [8]): Dose-Dependent Effect; Activity (Danio rerio [9]): Dose-Dependent Effect
21 | COc1ccc(C(=O)OC[C@@H]2[C@@H](O)[C@@]3(C)CC[C@H]4[C@]5(C)CCC[C@@](C)(N)[C@H]5CC[C@@]24C3)c(OC)c1OC | Active | – | – | –
22 | C[C@]12CC[C@H]3[C@]4(C)CCC[C@@](C)(C(=O)O)[C@H]4CC[C@@]3(C1)[C@H](COC(=O)C1CCCCC1)[C@H]2O | inactive | – | – | –
23 | COC(=O)[C@]1(C)CCC[C@@]2(C)[C@@H]3CC[C@@]4(C)C[C@]3(CC[C@@H]21)CC4=O | 60% | – | – | –
24 | C[C@]12CC[C@H]3[C@]4(C)CCC[C@@](C)(N)[C@H]4CC[C@@]3(C1)[C@H](COC(=O)c1cccnc1)[C@H]2O | Active | – | – | –
25 | C[C@]12CC[C@H]3[C@]4(C)CCC[C@@](C)(C(=O)O)[C@H]4CC[C@@]3(C1)[C@H](CO)[C@H]2O | 60% | 60 | 60% | –
26 | CC(=O)OC[C@@H]1[C@@H](O)[C@@]2(C)CC[C@H]3[C@]4(C)CCC[C@@](C)(C(=O)O)[C@H]4CC[C@@]13C2 | inactive | – | – | –
27 | COc1cccc(C(=O)OC[C@@H]2C(=O)[C@@]3(C)CC[C@H]4[C@]5(C)CCC[C@@](C)(C(=O)O)[C@H]5CC[C@@]24C3)c1OC | 70% | – | – | –
28 | COc1ccc(C(=O)OC[C@@H]2C(=O)[C@@]3(C)CC[C@H]4[C@]5(C)CCC[C@@](C)(C(=O)O)[C@H]5CC[C@@]24C3)c(OC)c1OC | 77% | 77 | 77% | Activity (Danio rerio [4]): Dose-Dependent Effect; Activity (Danio rerio [5]): Dose-Dependent Effect; Activity (Danio rerio [6]): Dose-Dependent Effect; Activity (Danio rerio [7]): Dose-Dependent Effect; Activity (Danio rerio [8]): Dose-Dependent Effect; Activity (Danio rerio [9]): Dose-Dependent Effect
29 | COc1ccc(C(=O)OC[C@@H]2C(=O)[C@@]3(C)CC[C@H]4[C@]5(C)CCC[C@@](C)(N)[C@H]5CC[C@@]24C3)c(OC)c1OC | 98% | – | – | Activity (Danio rerio [4]): Dose-Dependent Effect; Activity (Danio rerio [5]): Dose-Dependent Effect; Activity (Danio rerio [6]): Dose-Dependent Effect; Activity (Danio rerio [7]): Dose-Dependent Effect; Activity (Danio rerio [8]): Dose-Dependent Effect; Activity (Danio rerio [9]): Dose-Dependent Effect; Activity (Danio rerio [10]): Dose-Dependent Effect; Activity (Danio rerio [11]): Dose-Dependent Effect; Activity (H9c2 [12]): Dose-Dependent Effect; Activity (H9c2 [13]): Dose-Dependent Effect; Activity (H9c2 [14]): Dose-Dependent Effect
